Tests used:
Type in all cases: physicochemical
[1] = Equilibrium solubility in soybean oil; conditions: 37°C, HPLC
Outline: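 The drug was added in excess to triplicate sealed glass vials of soybean oil (2 g, later 1 g), vortexed and incubated at 37°C. Samples were taken at 24, 48 and 72 h or longer after centrifugation at 37°C, 2,800 g for 30 min. Supernatant (20–30 mg) was diluted in 66% v/v chloroform/methanol and quantified by C18 RP-HPLC-UV against a standard curve. Equilibrium was taken when consecutive 24-h points differed <10%; mean ± SD, n ≥ 3.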

[2] = Equilibrium solubility in PEG400, ambient conditions; conditions: PEG400, 37°C, ambient milieu (0.32% w/w water)
Outline: (§1)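 Excess drug was added to triplicate sealed glass vials of excipient (2 g, later 1 g) and held at 37°C with periodic vortexing. Vials were centrifuged at 37°C, 2,800 g for 30 min and sampled at 24, 48 and 72 h or longer. Supernatant (20–30 mg) was diluted in 7% v/v chloroform/methanol and analysed by C18 RP-HPLC-UV. Equilibrium was taken when consecutive 24-h samples differed <10%; mean ± SD, n ≥ 3.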

[3] = Equilibrium solubility in polysorbate 80; conditions: polysorbate 80, 37°C, HPLC
Outline: as §1

[4] = Solubility in PEG400 under dry conditions; conditions: two tailed t-test, ambient vs dry

## CC(C)(Oc1ccc(CCNC(=O)c2ccc(Cl)cc2)cc1)C(=O)O [Bezafibrate]
[1]
  equilibrium solubility in SBO: less than the limit of detection

## CCOc1nc2cccc(C(=O)O)c2n1Cc1ccc(-c2ccccc2-c2nnn[nH]2)cc1 [Candesartan]
[2]
  equilibrium solubility in PEG400: 13.8 ± 1.5 mg/g
[1]
  equilibrium solubility in SBO: less than the limit of detection

## C#C[C@]1(O)CC[C@H]2[C@@H]3CCc4cc(O)ccc4[C@H]3CC[C@@]21C [Ethinylestradiol]
[2]
  equilibrium solubility in PEG400: high solubility
[3]
  equilibrium solubility in PS80: high solubility

## COc1ccc(Cl)cc1C(=O)NCCc1ccc(S(=O)(=O)NC(=O)NC2CCCCC2)cc1 [Glibenclamide]
[1]
  equilibrium solubility in SBO: less than the limit of detection

## COc1ccc2c(c1)c(CC(=O)O)c(C)n2C(=O)c1ccc(Cl)cc1 [Indomethacin]
[4]
  difference in PEG400 solubility between ambient and dry conditions: no significant difference

## N[C@@H](Cc1cc(I)c(Oc2cc(I)c(O)c(I)c2)c(I)c1)C(=O)O [Levothyroxine]
[1]
  equilibrium solubility in SBO: less than the limit of detection

## CC(C)(C)NC(=O)[C@@H]1C[C@@H]2CCCC[C@@H]2CN1C[C@@H](O)[C@H](Cc1ccccc1)NC(=O)[C@H](CC(N)=O)NC(=O)c1ccc2ccccc2n1 [Saquinavir]
[2]
  equilibrium solubility in PEG400: high solubility

Source: publication PMC3841656 (Pharmaceutical Research, 2013)
